These results are taken from ChEMBL document CHEMBL4340510, “Design, synthesis, and biological evaluation of truncated deguelin derivatives as Hsp90 inhibitors” (Eur J Med Chem, 2019).

Calls of active or inactive are those of the source. The rule behind the calls is not given here.

Assay [1] concerns MCF7. Kind of assay: Induction of apoptosis in human MCF7 cells assessed as increase in early apoptotic cells after 36 hrs by Annexin V-FITC/propidium iodide double staining-based flow cytometry. The assay is classed as functional, cell-based. The method, boiled down:
(§1)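 Cells (1×10^5/well) are cultured 24 h, then treated in triplicate for 36 h at 0.5, 1.0, 2.0 or 4.0 μM. Vehicle is 1‰ DMSO in complete medium. Cells are stained with FITC-Annexin V and PI for 15 min in the dark and analysed by flow cytometry. Mean±SD of three independent experiments.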
In general terms: Flow cytometry measures light scatter and fluorescence of single cells or particles in a stream.

Assay [2] deals with T1, Heat shock protein HSP90 (Homo sapiens) (UniProt P07900+P08238). Kind of assay: Induction of HSP90-mediated AKT degradation in human MCF7 cells assessed as increase in ubiquitinated AKT expression at 4 uM by coimmunoprecipitation-based Western blot assay. Format: cell-based. For orientation: Immunoblotting shows a protein as a band on a membrane.
The test system of assay [3] is NCI-H1299. Kind of assay: Antiproliferative activity against human NCI-H1299 cells assessed as inhibition of cell growth at 10 uM after 72 hrs by MTT assay relative to control. The assay is classed as functional. The conditions noted are these: NCI-H1299, 72 h, read-out: GI. The method in brief:
(§2)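 Cells in RPMI 1640 are seeded at 4,000 cells/well and held 24 h at 37 °C, 5% CO2. Medium is replaced with compound-containing medium (DMSO ≤0.25%) for 72 h at 37 °C. MTT read-out by absorbance at 570 nm. Quadruplicate wells, repeated three times; values are means of three independent experiments.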
A general note: Tetrazolium assays rely on reduction of a dye to a coloured formazan, in cell work by metabolically active cells.

In assay [4] the target is Heat shock protein HSP 90-alpha (Homo sapiens, UniProt P07900). Kind of assay: Inhibition of FITC-geldanamycin binding to recombinant human full-length C-terminal His-tagged HSP90alpha […] (1 to 732 residues) expressed in Escherichia coli after 1 hr by fluorescence polarization assay.
The subject of assay [5] is MCF7. Kind of assay: Cell cycle arrest in human MCF7 cells assessed as accumulation at G1 phase at 2 uM after 48 hrs by propidium iodide staining-based flow cytometry (reference value: 60.61%). Format: functional. The method in brief:
(§3)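 5×10^4 cells are seeded, incubated overnight, then treated 48 h. Cells are washed in cold PBS and fixed in 70% ethanol at −20 °C for 12 h. They are then stained with 100 µg/mL RNase plus 50 µg/mL PI in PBS, 37 °C for 30 min. DNA content is measured by flow cytometry.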

The subject of assay [6] is MCF7. Kind of assay: Induction of apoptosis in human MCF7 cells assessed as rounding of nuclei at 0.5 to 4 uM after 36 hrs by hoechst 33258 staining-based fluorescence microscopy. Format: functional, cell-based. The method in brief: (§4)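 Approximately 5×10^4 cells per well are exposed to 0, 0.5, 1.0, 2.0 or 4.0 μM for 36 h. Cells are PBS-washed and fixed in 4% paraformaldehyde for 30 min. They are stained with 20 μg/ml Hoechst 33258 for 15 min at room temperature in the dark, and nuclear morphology is examined by fluorescence microscopy.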

In assay [7] the test system is MCF7. Kind of assay: Cell cycle arrest in human MCF7 cells assessed as accumulation at S phase at 1 uM after 48 hrs by propidium iodide staining-based flow cytometry (reference value: 16.64%). The assay is classed as functional. The method, boiled down:
as §3

Assay [8] has as its system NCI-H1299. Kind of assay: Antiproliferative activity against human NCI-H1299 cells assessed as inhibition of cell growth at 0.1 uM after 72 hrs by MTT assay relative to control. The assay is classed as functional. The conditions noted are these: NCI-H1299, 72 h, read-out: GI. The method, boiled down: as §2
For assay [9], the system named is MCF7. Kind of assay: Potency index, ratio of deguelin IC50 to test compound IC50 for human MCF7 cells. The assay is classed as functional. The method, boiled down: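 MTT assay on MCF-7 cells. Cells were seeded at 4,000/well and pre-incubated 24 h at 37 °C in humidified 5% CO2, then exposed to a range of compound concentrations for 72 h, with DMSO at no more than 0.25%. Absorbance was read at 570 nm, in quadruplicate, repeated three times. The IC50 for each test compound and for deguelin is the mean of three independent experiments, and the index is the deguelin IC50 divided by the compound IC50.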

The next assay relates to A549. Kind of assay: Antiproliferative activity against human A549 cells after 72 hrs by MTT assay. The assay is classed as functional, cell-based. The conditions noted are these: A549, 72 h. The method in brief:
as §2

The subject of assay [10] is MCF7. Kind of assay: Cell cycle arrest in human MCF7 cells assessed as accumulation at S phase at 2 uM after 48 hrs by propidium iodide staining-based flow cytometry (reference value: 16.64%). The assay is classed as functional. The method in brief: as §3
Assay [11] addresses T1, Heat shock protein HSP90 (Homo sapiens). Kind of assay: Inhibition of HSP90 in human MCF7 cells assessed as down regulation of survivin expression after 48 hrs by Western blot analysis. The assay is classed as cell-based. The method in brief: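 Cells are treated 48 h and washed twice in ice-cold PBS. They are lysed on ice for 20 min and spun at 13,000 g, 4 °C. 20 μg protein is run on 8-12% SDS-PAGE and transferred to PVDF. Membranes are probed overnight at 4 °C with primary antibodies (Bcl-xL, cleaved caspase-3, mTOR/p-mTOR, MAPK/p-MAPK, Akt/p-Akt, HIF-1α, survivin; β-actin/GAPDH loading). HRP secondary and chemiluminescence detection follow.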

The subject of assay [12] is MCF7. Kind of assay: Cell cycle arrest in human MCF7 cells assessed as increase in accumulation at G2 phase after 48 hrs by propidium iodide staining-based flow cytometry. The assay is classed as functional. The method in brief:
as §3

The subject of assay [13] is MCF7. Kind of assay: Induction of apoptosis in human MCF7 cells assessed as cell rounding at 0.5 to 4 uM after 36 hrs by hoechst 33258 staining-based fluorescence microscopy. Format: functional. The method, boiled down: as §4
The subject of assay [14] is MCF7. Kind of assay: Cell cycle arrest in human MCF7 cells assessed as accumulation at G2 phase at 0.5 uM after 48 hrs by propidium iodide staining-based flow cytometry (reference value: 22.74%). Format: functional. The method in brief: as §3
Assay [15] deals with MCF7. Kind of assay: Induction of apoptosis in human MCF7 cells assessed as increase in late apoptotic cells after 36 hrs by Annexin V-FITC/propidium iodide double staining-based flow cytometry. The assay is classed as functional, cell-based. The method, boiled down:
as §1

The test system of assay [16] is NCI-H1299. Kind of assay: Antiproliferative activity against human NCI-H1299 cells after 72 hrs by MTT assay. The assay is classed as functional, cell-based. The conditions noted are these: NCI-H1299, 72 h. The method in brief: as §2
Assay [17] concerns NCI-H1299. Kind of assay: Antiproliferative activity against human NCI-H1299 cells assessed as inhibition of cell growth at 1 uM after 72 hrs by MTT assay relative to control. The conditions noted are these: NCI-H1299, 72 h, read-out: GI. The assay is classed as functional. The method in brief:
as §2

For orientation: IC50 means the concentration that inhibits the measured activity by half.

Take `COc1cc(OC)c(OC)cc1CC(=O)c1ccc2c(c1OC)C=CC(C)(C)O2`: the Activity result with MCF7 [1] is “Dose-dependent effect”; in the assay with MCF7 [5] it was 46.21%; in the assay on MCF7 [7] it was 23.2%; in the assay on MCF7 [10], 19.64%; in the assay with MCF7 [12], “Dose-dependent effect”; with MCF7 [14], 19.51%. In addition, the Activity entry in the assay with MCF7 [15] was “Dose-dependent effect”. Moreover, the result (in assay [2]; with MCF7 [6]; with MCF7 [13]) was Active. Besides, the inhibition of growth at 10 µM in the assay with NCI-H1299 [3] was 72.1%. For the same compound, the IC50 was found to be 0.06 µM in assay [4], 3.46 µM in the assay with A549 and 3.4 µM in the assay on NCI-H1299 [16]. For the same compound, the inhibition of growth at 0.1 µM in the assay on NCI-H1299 [8] worked out at 15.3%. For the same compound, the “Ratio IC50” value with MCF7 [9] amounted to 3. In addition, in assay [11], the inhibition result was “Dose-dependent effect”. The inhibition of growth at 1 µM in the assay with NCI-H1299 [17] stood at 40.3%.
